Published values from different studies.
Each line is one published result; the experiments were not run side by side.
Organism: Staphylococcus aureus
Read-out: microbial growth

C/C=C(\C)c1cc(O)c(C)c(OC(=O)c2c(C)cc(O)c(Cl)c2O)c1 — MIC (broth dilution; 6917): 32 mg/L
CCCCCCC#Cc1cncc(-c2nnc(SCc3ccc([N+](=O)[O-])o3)n2C2CC2)c1 — MIC (MRSA; drug-resistant strain): ≥ 20 mg/L
Cc1cc(/C=C2\Sc3ccccc3N2CCCN2CCC(C)CC2)c2ccccc2[n+]1C.[I-] — MIC (broth dilution; ATCCBAA44): 1 mg/L
CCOc1cc(-c2nc3ccccc3[nH]2)ccc1O — MIC (broth dilution; ATCC29213 MSSA): 128 mg/L
O=C(O)CN1C(=O)/C(=C/c2ccc(-c3ccc(N(c4ccccc4)c4ccccc4)cc3)c3ccccc23)SC1=S — MIC (broth dilution; ATCC43300): 1000 mg/L
C/C=C(\C)c1cc(OC(=O)c2c(C)c(Cl)c(O)c(Cl)c2O)c(C)c(O)c1C(=O)O — MIC (broth dilution; 6917): > 64 mg/L
COc1cccc(OC)c1C(=O)N[C@@H]1C(=O)N2[C@@H]1SC(C)(C)[C@@H]2C(=O)O — MIC (156; clinical isolate): 25 µM
NC[C@@H]1O[C@H](O[C@H]2[C@@H](O)[C@H](O[C@@H]3[C@@H](O)[C@H](N)C[C@H](N)[C@H]3O[C@H]3O[C@H](CN)[C@@H](O)[C@H](O)[C@H]3N)O[C@@H]2CO)[C@H](N)[C@@H](O)[C@@H]1O — MIC (USA300): 5 mg/L
C=CCOc1c(C)c(O)c(C(=O)/C=C/c2ccccc2)c(OC)c1C — MIC (broth dilution; ATCC25923): > 5000 mg/L
C[n+]1c(/C=C/c2ccc(O)cc2)cc(/C=C2\Sc3ccccc3N2CCCN2CCCC2)c2ccccc21.[I-] — MIC (broth dilution; ATCCBAA44): 32 mg/L
CC1(C)S[C@@H]2[C@H](NC(=O)[C@H](N)c3ccccc3)C(=O)N2[C@H]1C(=O)O — MIC (broth dilution; ATCC29213): 1 mg/L
COC(=O)c1ccc2c(C(=Nc3ccc(N(C)C(=O)CN4CCN(C)CC4)cc3)c3ccccc3)c(O)[nH]c2c1 — MIC (NCTC8325): > 30 µM
CC[C@H]1OC(=O)[C@H](C)[C@@H](O[C@H]2C[C@@](C)(OC)[C@@H](O)[C@H](C)O2)[C@H](C)[C@@H](O[C@@H]2O[C@H](C)C[C@H](N(C)C)[C@H]2O)[C@](C)(O)C[C@@H](C)C(=O)[C@H](C)[C@@H](O)[C@]1(C)O — MIC (broth dilution; 25923): 0.59 µM
CCC1(C)CC(OC(=O)CSc2nnc(N)[nH]2)C2(C)C(C)CCC3(CCC(=O)C32)C(C)C1O (stereo not shown) — MIC: 0.5 mg/L
Cc1ccc(C)n1-c1ccc(-c2n[nH]c(=S)[nH]2)cc1 — MIC (broth dilution; ATCC11632; 18 h): 4 mg/L
C/C=C(\C)c1cc(O)c(C)c(OC(=O)c2c(C)c(Cl)c(O)c(Cl)c2O)c1 — MIC (broth dilution; 16162): 2 mg/L
CN1CCN=C1c1ccc(NC(=O)c2ccc(C(=O)Nc3ccc(C4=NCCN4C)cc3)cc2)cc1 — MIC: 8 mg/L
Cc1ccc2nc(-c3ccc(Cl)cc3)[nH]c2c1 — MIC (broth dilution; ATCC29213 MSSA): 256 mg/L
C/C=C(\C)c1cc(OC(=O)c2c(O)c(C)c(O)c(Cl)c2/C(C)=C/C)c(C)c(O)c1C(=O)O — MIC (broth dilution; ATCC29213): 64 mg/L
COc1cc(OC)c2cc(C(=O)NCc3ccc(Br)cc3)cc(O)c2c1 — MIC (broth dilution; ATCC29213 MSSA): 32 mg/L
CNC(=O)CN1CCC(Oc2cc3c(Nc4cccc(Cl)c4F)ncnc3cc2OC)CC1 — MIC (NCTC8325): > 30 µM
CC(C)COc1c(NC(=O)c2ccc(NC(=O)[C@H](CC(N)=O)NC(=O)c3ccc(NC(=O)c4ccc(C#N)cc4)cc3)cc2)ccc(C(=O)Nc2ccc(C(=O)O)cc2)c1O — MIC (ATCC29213): 0.25 mg/L
Cc1c(CN(C)C(=O)/C=C/c2cnc3c(c2)CC(NC(=O)OC(C)(C)C)C(=O)N3)oc2ccccc12 (stereo not shown) — MIC (broth dilution; ATCC29213): 0.016 mg/L
Cc1[nH]c(/C=C2\C(=O)Nc3ccccc32)c(C)c1CCC(=O)O — MIC (NCTC8325): > 30 µM
CC(C)Oc1c(NC(=O)c2ccc(NC(=O)[C@H](CC(N)=O)NC(=O)c3ccc(NC(=O)c4cc(=O)c(O)c[nH]4)cc3)cc2)ccc(C(=O)Nc2ccc(C(=O)O)cc2)c1O — MIC (ATCC29213): > 64 mg/L
CO[C@H]1/C=C/O[C@@]2(C)Oc3c(C)c(O)c4c(O)c(c(/C=N/N5CCN(C)CC5)c(O)c4c3C2=O)NC(=O)/C(C)=C\C=C\[C@H](C)[C@H](O)[C@@H](C)[C@@H](O)[C@@H](C)[C@H](OC(C)=O)[C@@H]1C — MIC (broth dilution; ATCC29213; 24 h): 0.0078 mg/L
CC1(C)S[C@@H]2[C@H](NC(=O)[C@H](N)c3ccccc3)C(=O)N2[C@H]1C(=O)O — MIC (broth dilution): 0.02 mg/L
c1ccc2[nH]c(-c3ccc4c(c3)OCO4)nc2c1 — MIC (broth dilution; ATCC29213 MSSA): 128 mg/L
O=C(O)c1cn(C2CC2)c2cc(N3CCNCC3)c(F)cc2c1=O — MIC (broth dilution; ATCC43300): 0.24 mg/L
COc1ncc(-c2ccc3nccc(-c4ccnnc4)c3c2)cc1NS(=O)(=O)c1ccc(F)cc1F — MIC (NCTC8325): > 30 µM
CC(C)Oc1c(NC(=O)c2ccc(NC(=O)[C@H](CC(N)=O)NC(=O)c3ccc(NC(=O)C(C)Oc4ccccc4)cc3)cc2)ccc(C(=O)Nc2ccc(C(=O)O)cc2)c1O (stereo partly shown) — MIC (ATCC29213): > 64 mg/L
O=C(Nc1cccc(NC(=O)Nc2ccc(Cl)c(C(F)(F)F)c2)c1)Nc1ccc(Cl)c(C(F)(F)F)c1 — MIC (NCTC8325; 24 h): 1 µM
O=C(O)CN1C(=O)/C(=C/c2c3ccccc3c(-c3ccc(N(c4ccccc4)c4ccccc4)cc3)c3ccccc23)NC1=S — MIC (broth dilution; ATCC25923): > 1000 mg/L
O=C(O)c1cc(Br)c(O)c(Br)c1 — MIC: > 128 mg/L
CC(C)Oc1c(NC(=O)c2ccc(NC(=O)[C@H](CC(N)=O)NC(=O)c3ccc(NC(=O)c4ccc(C#N)nc4)cc3)cc2)ccc(C(=O)Nc2ccc(C(=O)O)cc2)c1O — MIC (ATCC29213): 64 mg/L
C=C(C/C=C(\C)CCC=C(C)C)CCC(C)(C)/C=C/CC/C(C)=C\CO[C@H](COP(=O)(O)O[C@H]1O[C@H](C(N)=O)[C@@](C)(O)[C@H](OC(N)=O)[C@H]1O[C@@H]1O[C@H](CO[C@@H]2O[C@H](CO)[C@@H](O)[C@H](O)[C@H]2O)[C@@H](O[C@@H]2O[C@H](C)[C@@H](O[C@@H]3O[C@H](C(=O)NC4=C(O)CCC4=O)[C@H](O)[C@H](O)[C@H]3O)[C@H](O)[C@H]2NC(C)=O)[C@H](O)[C@H]1NC(C)=O)C(=O)O — MIC (broth dilution; 18 h): < 0.75 mg/L
Cc1ccc2nc(-c3cccc(O)c3)[nH]c2c1 — MIC (broth dilution; ATCC29213 MSSA): 32 mg/L
O=C1NC(=O)/C(=C\c2ccc3nccnc3c2)S1 — MIC (NCTC8325): > 30 µM
Cc1ccc(NCc2ccc(Oc3ccccn3)cc2)cc1 — MIC: 1.8 mg/L
Cc1ccc2nc(-c3ccco3)[nH]c2c1 — MIC (broth dilution; ATCC29213 MSSA): 256 mg/L
CC(C)Oc1c(NC(=O)c2ccc(NC(=O)[C@H](CC(N)=O)NC(=O)c3ccc(NC(=O)c4ccc(N)cc4)cc3)cc2)ccc(C(=O)Nc2ccc(C(=O)O)cc2)c1O — MIC (ATCC29213): > 64 mg/L
COc1ccc(-c2nc3ccccc3[nH]2)cc1O — MIC (broth dilution; ATCC29213 MSSA): 128 mg/L
CC(C)Oc1c(NC(=O)c2ccc(NC(=O)[C@H](CC(N)=O)NC(=O)c3ccc(C#Cc4ccc(C#N)cc4)cc3)cc2)ccc(C(=O)Nc2ccc(C(=O)O)cc2)c1O — MIC (ATCC29213): ≤ 0.03 mg/L
CC1=NN(CNC(=O)c2ccccn2)C(=O)C1=NNn1c(-c2ccccc2)nc2ccccc2c1=O — MIC (broth dilution; 24 h): 52 µM
Cc1ccc(C)n1-c1ccc(-c2nnc(S)s2)cc1 — MIC (broth dilution; ATCC11632; 18 h): 1 mg/L
COc1cc(/C=N\NC(=O)c2ccc(Br)cc2)ccc1OC(=O)c1cccs1 — MIC: > 128 mg/L
CSc1ccc(-c2nc3ccc(C)cc3[nH]2)cc1 — MIC (broth dilution; ATCC29213 MSSA): 16 mg/L
c1ccc(NCc2ccc(Oc3ccccn3)cc2)cc1 — MIC: 1.8 mg/L
CCOc1ccc(-c2nc3ccccc3[nH]2)cc1 — MIC (broth dilution; ATCC29213 MSSA): 256 mg/L
CN[C@H](CC(C)C)C(=O)N[C@H]1C(=O)N[C@@H](CC(N)=O)C(=O)N[C@H]2C(=O)N[C@H]3C(=O)N[C@H](C(=O)N[C@H](C(=O)O)c4cc(O)cc(O)c4-c4cc3ccc4O)[C@H](O)c3ccc(c(Cl)c3)Oc3cc2cc(c3O[C@@H]2O[C@H](CO)[C@@H](O)[C@H](O)[C@H]2O[C@H]2C[C@](C)(N)[C@H](O)[C@H](C)O2)Oc2ccc(cc2Cl)[C@H]1O — MIC (broth dilution; CCARM3090): 0.5 mg/L
O=C1NC(=S)S/C1=C\c1ccc(-c2ccc(N(c3ccccc3)c3ccccc3)cc2)c2ccccc12 — MIC (broth dilution; ATCC6538): 500 mg/L
O=C(O)c1cn(C2CC2)c2cc(N3CCNCC3)c(F)cc2c1=O — MIC (broth dilution; 24 h): 9.43 µM
O=C(CCCCCCCC[P+](c1ccccc1)(c1ccccc1)c1ccccc1)Nc1ccc(O)c(O)c1.[Br-] — MIC (broth dilution; ATCC43300 MRSA; 18 h): > 32 mg/L
Nc1ncnc2c1c(-c1cnc3[nH]ccc3c1)nn2C1CCCC1 — MIC (NCTC8325): > 30 µM
O=C1NC(=S)N/C1=C\c1c2ccccc2c(-c2ccc(N(c3ccccc3)c3ccccc3)cc2)c2ccccc12 — MIC (broth dilution; ATCC43300): > 1000 mg/L
CC(C)Oc1c(NC(=O)c2ccc(NC(=O)[C@H](CC(N)=O)NC(=O)c3ccc(NC(=O)c4ccc(NC(=O)c5ccc([N+](=O)[O-])cc5)cc4)cc3)cc2)ccc(C(=O)Nc2ccc(C(=O)O)cc2)c1O — MIC (ATCC29213): > 64 mg/L
Oc1ccc(-c2nc(-c3ccc(F)cc3)c(-c3ccncc3)[nH]2)cc1 — MIC (NCTC8325): > 30 µM
CCCC(=O)Oc1c(C)c(O)c(C(=O)/C=C/c2ccccc2)c(OC)c1C — MIC (broth dilution; ATCC25923): > 5000 mg/L
